From PubChem BioAssay
Shown are actives, neighbours in structure and some others; about 2.2% of the full set was active somewhere.
SMARCA2 act = increases SMARCA2 function in MMTV reporter cells; MG213 cells, MMTV-luciferase reporter, dexamethasone, overnight; activation, % at 9.1 µM; 370,000 compounds, 1% hits; AID 652017; in the data active = activation above about 7.8%;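 also: 0% = vehicle wells and 100% = reference activator wells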
GalR3 antagonist = human GalR3 antagonism; O60755; inhibition, % at 3 µM; AID 651719; 360,000 compounds, 0.44% hits; HEK293 GalR3-CNG cAMP membrane potential fluorescence; galR3 body fused to GalR1 C-terminus;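 active = inhibition above the screen-wide average plus 3 SD, cut at about 13% in these data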;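 also: forskolin and galanin both at EC90 stimulate the cells; cAMP rise reported by CNG channel membrane potential dye signal; 0% = forskolin plus galanin with DMSO and 100% = forskolin alone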
NR2E3 ag-1 = agonists of human NR2E3 nuclear receptor | CHO-S Gal4-NCOR/VP16-NR2E3 two-hybrid, luciferase | inhibition of corepressor binding, % at 3.98 µM | 360,000 compounds, 0.35% hits | Q9Y5X4 | AID 602229;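 active = inhibition above the mean of all tested compounds plus 3 SD, cut at about 70% in these data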;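 also: 0% = DMSO with NR2E3 transfected cells and 100% = cells lacking NR2E3 construct; higher means lower luciferase signal from less NR2E3 corepressor binding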
NR2E3 ag-2 = activates human photoreceptor nuclear receptor NR2E3; Q9Y5X4; GST-NR2E3/biotin-RetCOR TR-FRET, 1536-well; inhibition of corepressor binding, % at 4.78 µM; 320,000 compounds, 0.12% hits; AID 2300;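 active = percent inhibition above the cutoff of mean plus 3 SD of all tested compounds, set per screening campaign, cut at about 20% in these data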;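 also: 0% = DMSO wells and 100% = biotin wells as full block of FRET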
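Format: 1536-well format; test system: GST-NR2E3 and biotin-RetCOR proteins; read-out basis: percent inhibition of TR-FRET ratio; timing: 5 h incubation at 4 °C; detection: time-resolved FRET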
COUP-TFII inh = inhibitors of human COUP-TFII (NR2F2); inhibition, % at 8.6 µM; P24468; HEK293T NGFI-A luciferase reporter, luminescence; 370,000 compounds, 0.7% hits;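 active = inhibition above a per-plate cutoff, mean inhibition of test wells between control levels plus 3 SD, cut at about 38% in these data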;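 also: cells cotransfected with COUP-TFII expression vector driving the NGFI-A reporter; 0% = median of COUP-TF2 test wells and 100% = reporter-only cells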
Target sequence (P24468 whole entry, looked up): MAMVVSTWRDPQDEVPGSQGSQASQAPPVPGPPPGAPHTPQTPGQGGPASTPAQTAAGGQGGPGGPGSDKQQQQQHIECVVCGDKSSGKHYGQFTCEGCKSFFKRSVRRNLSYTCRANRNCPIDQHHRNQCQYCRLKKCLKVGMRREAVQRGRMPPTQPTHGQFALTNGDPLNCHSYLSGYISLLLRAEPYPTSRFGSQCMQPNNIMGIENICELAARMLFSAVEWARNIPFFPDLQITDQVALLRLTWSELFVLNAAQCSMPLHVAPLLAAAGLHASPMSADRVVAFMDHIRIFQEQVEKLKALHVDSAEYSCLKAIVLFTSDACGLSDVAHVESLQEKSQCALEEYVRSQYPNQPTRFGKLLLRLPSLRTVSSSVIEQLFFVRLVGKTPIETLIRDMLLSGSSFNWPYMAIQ
NR2E3 ag conf = NR2E3 agonism confirmed in two-hybrid assay; shares compounds with NR2E3 ag-1; CHO-S mammalian two-hybrid NR2E3-NCOR, luciferase luminescence; inhibition, % at 3.98 µM; 2,300 compounds, 51% hits; AID 624378;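 active = average inhibition above a cutoff equal to the mean inhibition of all tested compounds plus one SD, cut at about 70% in these data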;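 also: 0% = DMSO in NR2E3 cells and 100% = DMSO in cells lacking NR2E3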
GAL4-VP16 luc = reduces GAL4-VP16 reporter signal in NR2E3 counterscreen | shares compounds with NR2E3 ag-1 | CHO-S GAL4-VP16 luciferase reporter, luminescence | inhibition, % at 3.98 µM | 2,300 compounds, 29% hits;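 active = mean inhibition above a cutoff equal to the average over all tested compounds plus one standard deviation, cut at about 70% in these data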;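 also: luciferase from a UAS reporter driven by GAL4-VP16 transactivation; 0% = DMSO with VP16-transfected cells and 100% = DMSO with cells lacking VP16; higher means less reporter light so more repression of VP16 activity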
The depositor's hits bear a star; nt = no result shown.

SMILES	SMARCA2 act	GalR3 antagonist	NR2E3 ag-1	NR2E3 ag-2	COUP-TFII inh	NR2E3 ag conf	GAL4-VP16 luc
CC(C)N=C(N)N=C(N)Nc1ccc(Cl)cc1	-5	nt	89*	3	-11	88*	60
COc1ccc(C(=O)NC2CCCc3c2cnn3-c2cccc(C)c2C)o1 (centres undefined)	-4	-2	65	2	11	32	30
O=C(NNc1ccccc1)C(=O)NNS(=O)(=O)c1ccc([N+](=O)[O-])cc1	2	4	58	-2	-7	53	26
O=S(=O)(Nc1ccccc1O)c1ccc(-c2ccccc2)cc1	-2	-2	0	3	13	nt	nt
CCOC(=O)c1ccc(S(=O)(=O)Nc2ccc3cn[nH]c3c2)cc1	-5	-5	62	1	1	48	56
FC(F)(F)c1ccccc1-n1c(-c2ccco2)n[nH]c1=S	-6	-8	63	0	32	20	3
COc1ccc(CCOC(=O)c2ccc(N)c([N+](=O)[O-])c2)cc1	-3	3	50	4	6	26	46
CCOc1ccc(-n2c(SCC(=O)Nc3cccc4ccccc34)nnc2-c2ccncc2)cc1	-6	nt	nt	nt	-16	nt	nt
COc1cccc(N2CCN(CC(=O)NCc3ccccc3C)CC2)c1	-5	nt	nt	nt	3	nt	nt
O=C(NC(=S)/C(=C1\CCCCCN1)[N+](=O)[O-])c1ccccc1	nt	nt	52	nt	nt	23	-11
COC1=C[C@H](C(=O)NCc2ccccc2)[C@H](C)[C@@H](c2ccccc2)CC1=O	0	nt	nt	nt	4	nt	nt
Cc1cc(Cl)ccc1C(O)c1ncc(-c2ccc(F)cc2)[nH]1 (centres undefined)	nt	nt	59	nt	nt	6	32
COc1cnc(-c2ccccn2)nc1Oc1ccc(Cl)cc1	-3	-6	79*	-1	16	24	-25
Cc1ccc(NC(=O)c2ccco2)cc1C	1	1	-78	2	-48	nt	nt
CCCCN1CCc2c(c3ccccc3n2Cc2ccccc2)C1	-1	-15	4	-3	-9	nt	nt
CCCCCCCC(=O)N[C@H]1CC[C@@]23CCCN2C(=O)CCC[C@H]3[C@H]1CCC	nt	nt	nt	nt	7	nt	nt
COc1ccc(S[C@]2(C(=O)NCCCN(C)C)CC(=O)N[C@@H]2c2ccc(OC)cc2)cc1	-4	nt	nt	nt	-14	nt	nt
Cc1ccc(CNc2ncnc3cc(Cl)ccc23)o1	-2	-2	31	-2	11	nt	nt
CCCC1CCC2(CC1)CCC2OC(=S)Nc1ccc(I)cc1 (centres undefined)	nt	nt	nt	nt	-10	nt	nt
Cc1ccc(Sc2cc(C)nc(-c3ccccn3)n2)cc1	1	-1	86*	-2	-17	-6	-24
CCN(CC)C(=O)C1CCCN(C(=O)c2cc(COc3ccc4ncccc4c3)on2)C1 (centres undefined)	-3	-2	37	0	27	nt	nt
Cn1c(=O)c2cc(S(=O)(=O)N3CCN(c4ccccc4Cl)CC3)ccc2n(C)c1=O	-5	nt	nt	nt	0	nt	nt
O=C(c1cc(Cl)cc(Cl)c1)N1CC[C@H]2[C@H](CCCN2Cc2ccc(F)cc2)C1	-2	nt	nt	nt	21	nt	nt
CN(C)[C@H]1CCN(c2cccc3c2S(=O)(=O)N(C2CC2)CCCO3)C1	2	nt	nt	nt	-4	nt	nt
COc1ccc(S[C@]2(C(=O)N3CCN(c4ncccn4)CC3)CC(=O)N(C(=O)Nc3ccc(C)c(Cl)c3)[C@@H]2c2ccc(OC)cc2)cc1	-1	nt	nt	nt	8	nt	nt
SMILES	SMARCA2 act	GalR3 antagonist	NR2E3 ag-1	NR2E3 ag-2	COUP-TFII inh	NR2E3 ag conf	GAL4-VP16 luc
COc1ccccc1CC(=O)N1CCN(c2cccc(C(F)(F)F)c2)CC1	-7	-6	50	2	17	94*	71*
CC(=O)Nc1ccc(/C=C/COC(C)=O)cc1C	nt	nt	nt	nt	-5	nt	nt
O=C(NCc1cccc2ccccc12)C1CCCN(c2nc3ccccc3o2)C1 (centres undefined)	0	nt	nt	nt	6	nt	nt
N/C(=N\OC(=O)c1cc(Cl)ccc1Cl)c1ccncc1	-2	-5	-8	4	3	nt	nt
O=C(C1CC1)N1CCc2cc(Br)cc(S(=O)(=O)N3CCN(c4ccccn4)CC3)c21	-6	-1	87*	1	1	90*	2
CCC(=O)NC(c1cccs1)c1cc([N+](=O)[O-])c2cccnc2c1O (centres undefined)	-1	-3	63	0	-9	94*	51
COC(=O)C1CN(Cc2cn(Cc3ccccc3)nn2)CCS(=O)(=O)N1Cc1ccc(Cl)cc1 (centres undefined)	-5	nt	nt	nt	18	nt	nt
CCN(C(=O)COC(=O)c1ccc(Sc2ncn[nH]2)c([N+](=O)[O-])c1)c1ccccc1	1	nt	nt	nt	7	nt	nt
CCC1(CC)C(=O)C(C)(C)C(=O)OC1c1ccccn1 (centres undefined)	0	-4	92*	0	3	19	15
O=C(NCc1ccco1)c1ccccc1NS(=O)(=O)c1ccc(Cl)s1	-6	-3	10	-1	-4	nt	nt
Nc1ncnc2c1c(-c1ccc(Oc3ccccc3)cc1)cn2C1CCCC1	-8	-4	74*	4	5	86*	72*
OC[C@H]1O[C@@H](n2cnc3c(NC4CCCC4)ncnc32)[C@H](O)[C@@H]1O	0	3	7	4	-52	nt	nt
Cc1cc(C)nc(-n2nc(C)cc2Nc2ccccc2)n1	-2	-2	111*	-3	28	12	6
O=C(Nc1ccccc1)c1ccccc1NS(=O)(=O)c1ccc(Cl)s1	-3	-4	102*	1	-3	99*	86*
Cc1c(C(=O)Nc2ccc3c(c2)OCCO3)sc2nc(-c3ccccc3)cn12	-6	-2	66	2	32	69	57
N#Cc1ccc(S(=O)(=O)N2CCCc3nc(-c4ccc(F)cc4)ccc32)cc1	-2	-5	nt	nt	-8	nt	nt
CCCCNC(=O)C[C@H]1C[C@@]2(C(=O)OC)C(=C[C@H](C3CCCC3)O[C@@H]2C)N(Cc2ccccc2)C1=O	3	-5	nt	nt	-1	nt	nt
Cc1coc2cc3oc(=O)c(CCC(=O)NC4CC4)c(C)c3cc12	3	-2	70*	0	6	85*	54
C=C1C(=O)[C@@]23[C@H](O)C[C@@H]4C(C)(C)CC[C@H](O)[C@@]4(C)[C@@H]2CC[C@@H]1[C@H]3O	0	-3	66	6	23	-13	-92
CCN1CCN(CCNC(=O)c2ccc(/C=C3\Sc4ccccc4N(Cc4ccccc4F)C3=O)cc2)CC1	-2	7	48	1	-1	-11	35
CCc1cccc(CC)c1NC(=S)NCCc1c(C)[nH]c2ccc(C)cc12	-4	0	71*	4	11	19	6
COc1ccc(N2CSC3=C(C#N)C(c4cccs4)CC(=O)N3C2)cc1 (centres undefined)	-2	-5	2	9	-10	nt	nt
